Drawing on ChEMBL document CHEMBL2417409 (Eur J Med Chem, 2013), this text covers inhibition, IC50 and Ki for 18 compounds.

Where only a bound is given, the exact number is not on record here.

Experiment [1] concerns Radical scavenging activity. The experiment in a line: Antioxidant activity assessed as DPPH radical scavenging activity at 10 mg/ml after 15 mins by spectrophotometry. It is filed as functional. The gist of the method: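 Sample (10 µL at 0.1, 1.0 or 10.0 mg/mL) mixed with 0.1 mM DPPH in methanol (150 µL), kept in the dark at room temperature on a shaker for 15 min. Percentage scavenging = [(A0 − A1)/A0] × 100, with A0 and A1 the absorbance without and with sample.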
A general note: Loss of DPPH colour is used to gauge radical scavenging.

The target in experiment [2] is T1, Sucrase-isomaltase, intestinal (Rattus norvegicus, UniProt P23739). The experiment in a line: Inhibition of rat intestine sucrase using sucrose as substrate incubated for 10 mins prior to substrate addition measured after 40 mins by glucose oxidase colorimetric method. The gist of the method:
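Crude enzyme from centrifuged (12,000 g, 30 min) intestinal supernatant containing both maltase and sucrase. Test compound (1 mg/mL stock, DMSO) preincubated with enzyme at 37 C for 10 min. Substrate in 0.1 M phosphate buffer pH 6.9 (maltose 0.58 mM or sucrose 20 mM) added, then 40 min at 37 C. Quenched at 80 C for 15 min. Released glucose measured by glucose oxidase kit.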

Another experiment has as its system Saccharomyces cerevisiae. Nature of the experiment: Inhibition of yeast type 1 alpha-glucosidase using PNPG as substrate at 10 mg/ml incubated for 10 mins prior to substrate addition measured after 20 mins by spectrophotometry.
The target of experiment [3] is T1, Sucrase-isomaltase, intestinal. The experiment in a line: Non-competitive inhibition of rat intestine sucrase using sucrose as substrate by Lineweaver-Burk plot analysis. A digest of the protocol:
(§1)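 Same maltase/sucrase reactions, with activity held at 0.45 (maltase) and 0.09 (sucrase) U/mg protein. Inhibitor 0 to 20.4 mM against substrate 1.0 to 20.0 mM. Vmax and Km obtained from Lineweaver–Burk intercepts and slopes. Ki (EI) from a secondary plot of slope versus inhibitor concentration; Ki′ (ESI) from a secondary plot of intercept versus inhibitor concentration.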

For experiment [4] the target is unchanged. The experiment in a line: Competitive inhibition of rat intestine sucrase using sucrose as substrate by Lineweaver-Burk plot analysis. The gist of the method:
as §1

Experiment [5] has as its system Radical scavenging activity. Nature of the experiment: Antioxidant activity assessed as DPPH radical scavenging activity after 15 mins by spectrophotometry. It is filed as functional. A digest of the protocol: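 Sample (10 µL at 0.1, 1.0 or 10.0 mg/mL) mixed with 0.1 mM DPPH in methanol (150 µL), kept in the dark at room temperature on a shaker for 15 min. Absorbance read at 517 nm. Percentage scavenging = [(A0 − A1)/A0] × 100, with A0 and A1 the absorbance without and with sample.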

Experiment [6] is described as follows: Inhibition of yeast type 1 alpha-glucosidase using PNPG as substrate incubated for 10 mins prior to substrate addition measured after 20 mins by spectrophotometry. Set-up: species or system Saccharomyces cerevisiae.
Experiment [7] has as its target Sucrase-isomaltase, intestinal (Rattus norvegicus) (UniProt P23739). Nature of the experiment: Inhibition of rat intestine sucrase using sucrose as substrate at 10 mg/ml incubated for 10 mins prior to substrate addition measured after 40 mins by glucose oxidase colorimetric method.
Experiment [8] deals with Maltase-glucoamylase, intestinal (Rattus norvegicus). Nature of the experiment: Inhibition of rat intestine maltase using maltose as substrate at 10 mg/ml incubated for 10 mins prior to substrate addition measured after 40 mins by glucose oxidase colorimetric method.

Sucrase-isomaltase, intestinal (Rattus norvegicus), sequence (P23739 1-1013 limits assumed): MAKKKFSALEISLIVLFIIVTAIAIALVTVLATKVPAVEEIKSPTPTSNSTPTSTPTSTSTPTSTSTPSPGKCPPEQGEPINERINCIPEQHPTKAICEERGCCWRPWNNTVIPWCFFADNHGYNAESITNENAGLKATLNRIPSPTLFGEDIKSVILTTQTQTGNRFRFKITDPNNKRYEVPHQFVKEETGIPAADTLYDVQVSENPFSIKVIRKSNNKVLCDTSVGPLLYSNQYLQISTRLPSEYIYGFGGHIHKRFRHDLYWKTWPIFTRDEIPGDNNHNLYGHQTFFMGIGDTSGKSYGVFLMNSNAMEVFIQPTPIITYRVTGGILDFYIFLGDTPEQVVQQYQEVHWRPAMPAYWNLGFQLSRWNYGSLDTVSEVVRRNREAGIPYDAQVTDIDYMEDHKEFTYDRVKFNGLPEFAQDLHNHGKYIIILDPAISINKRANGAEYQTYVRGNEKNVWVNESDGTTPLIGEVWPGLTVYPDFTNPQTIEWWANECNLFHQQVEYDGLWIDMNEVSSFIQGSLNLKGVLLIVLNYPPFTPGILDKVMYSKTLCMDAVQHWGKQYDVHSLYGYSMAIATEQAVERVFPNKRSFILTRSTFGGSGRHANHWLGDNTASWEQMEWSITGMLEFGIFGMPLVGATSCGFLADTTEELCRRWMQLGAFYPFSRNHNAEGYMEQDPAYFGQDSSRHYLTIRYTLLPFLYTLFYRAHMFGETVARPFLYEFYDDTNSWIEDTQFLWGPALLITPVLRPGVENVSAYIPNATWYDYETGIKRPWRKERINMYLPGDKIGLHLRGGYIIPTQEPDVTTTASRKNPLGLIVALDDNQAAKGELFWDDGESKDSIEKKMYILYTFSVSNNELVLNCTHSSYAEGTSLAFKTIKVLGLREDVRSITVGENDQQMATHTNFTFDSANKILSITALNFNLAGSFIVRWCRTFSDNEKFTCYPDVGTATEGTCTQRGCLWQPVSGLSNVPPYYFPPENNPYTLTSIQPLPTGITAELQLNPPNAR
Sucrase-isomaltase, intestinal (Rattus norvegicus), sequence (P23739 1014-1841 limits assumed): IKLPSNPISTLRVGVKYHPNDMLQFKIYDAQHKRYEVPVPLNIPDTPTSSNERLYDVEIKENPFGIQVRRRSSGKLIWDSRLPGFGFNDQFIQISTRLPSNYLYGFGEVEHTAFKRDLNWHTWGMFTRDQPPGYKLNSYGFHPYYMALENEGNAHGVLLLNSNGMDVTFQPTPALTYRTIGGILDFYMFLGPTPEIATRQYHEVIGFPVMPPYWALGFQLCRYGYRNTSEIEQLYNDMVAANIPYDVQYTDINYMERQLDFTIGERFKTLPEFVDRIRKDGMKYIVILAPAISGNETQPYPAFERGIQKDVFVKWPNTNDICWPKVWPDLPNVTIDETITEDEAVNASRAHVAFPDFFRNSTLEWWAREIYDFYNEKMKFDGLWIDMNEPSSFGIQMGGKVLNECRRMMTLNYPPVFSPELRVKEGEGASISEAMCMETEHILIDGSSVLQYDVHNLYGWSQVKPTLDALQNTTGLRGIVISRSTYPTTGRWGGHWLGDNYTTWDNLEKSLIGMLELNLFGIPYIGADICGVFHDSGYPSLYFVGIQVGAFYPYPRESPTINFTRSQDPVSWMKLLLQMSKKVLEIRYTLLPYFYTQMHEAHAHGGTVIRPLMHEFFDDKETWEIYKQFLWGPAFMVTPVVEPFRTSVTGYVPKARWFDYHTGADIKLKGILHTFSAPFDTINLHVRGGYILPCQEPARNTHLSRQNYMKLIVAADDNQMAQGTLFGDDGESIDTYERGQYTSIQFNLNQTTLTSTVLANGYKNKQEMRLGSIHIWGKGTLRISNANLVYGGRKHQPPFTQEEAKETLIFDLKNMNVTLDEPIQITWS
T1 sequence (P23739 1-1013 limits assumed): as the sequence (P23739 1-1013 limits assumed) above
T1 sequence (P23739 1014-1841 limits assumed): as the sequence (P23739 1014-1841 limits assumed) above

Regarding `COc1ccc(/C=C/C(=O)O[C@H]2C[C@@H](O)[C@H](O)[C@@H](O)[C@H]2O)cc1O`, the figures for the inhibition (in [1]; in the experiment on Saccharomyces cerevisiae) were under 50% and under 30%, respectively. This compound displayed an IC50 in experiment [2] of 805 µM.

As to `O=C(/C=C/c1ccc(O)c(O)c1)O[C@@H]1C[C@@H](O)[C@H](O)[C@@H](O)[C@H]1O`, the Ki is 47.5 µM in experiment [3] and 22.4 µM in [4]. The IC50 in experiment [5] came to 110 µM; in experiment [2], 43.6 µM. In the experiment on Saccharomyces cerevisiae, this compound came in with an inhibition of under 30%.

Take `C[C@H]1O[C@H](O[C@H]2[C@H](O)[C@@H](O)[C@@H](O[C@H]3[C@H](O)[C@@H](O)C(O)O[C@@H]3CO)O[C@@H]2CO)[C@H](O)[C@@H](O)[C@@H]1N[C@H]1C=C(CO)[C@@H](O)[C@H](O)[C@H]1O` (stereo partly drawn) [ACARBOSE]: in experiment [6], half-maximal inhibition (IC50) required 404 µM.

Consider `COc1cc(/C=C/C(=O)O[C@H]2C[C@@H](O)[C@H](O)[C@@H](O)[C@H]2O)ccc1O`, for which the inhibition in experiment [1] was under 50%; in the experiment with Saccharomyces cerevisiae, under 30%. Moreover, inhibition in experiment [2] was half-maximal at 171 µM (IC50).

In the case of `COc1cc(/C=C/C(=O)O[C@@H]2C[C@@H](O)[C@H](O)[C@@H](O)[C@H]2O)ccc1O`, the inhibition in experiment [1] is under 50%; in the experiment with Saccharomyces cerevisiae, under 30%. Further, half-maximal inhibition in experiment [2] (IC50) was put at 67.2 µM.

In [7], `COc1ccc(/C=C/C(=O)O[C@H]2C[C@@H](O)[C@H](O)[C@@H](O)[C@H]2O)cc1OC` displayed an inhibition of under 30%.

`COc1ccccc1/C=C/C(=O)O[C@@H]1C[C@@H](O)[C@H](O)[C@@H](O)[C@H]1O`: the inhibition in experiment [7] was under 30%.

With `COc1ccc(/C=C/C(=O)O[C@@H]2C[C@@H](O)[C@H](O)[C@@H](O)[C@H]2O)cc1O`, the inhibition in experiment [1] was under 50%; in the experiment on Saccharomyces cerevisiae, under 30%. The IC50 in experiment [2] is 53 µM.

In experiment [7], `COc1cccc(/C=C/C(=O)O[C@H]2C[C@@H](O)[C@H](O)[C@@H](O)[C@H]2O)c1` registered an inhibition of under 30%.

Take `COc1ccc(O)c(C(C)(C)C)c1.COc1ccc(O)cc1C(C)(C)C` [BUTYLATED HYDROXYANISOLE]: in [5], the half-inhibitory concentration (IC50) came out at 0.1 µM.

Regarding `COc1cc(/C=C/C(=O)O[C@@H]2C[C@@H](O)[C@H](O)[C@@H](O)[C@H]2O)cc(OC)c1OC`, the inhibition was under 50% in experiment [1], under 30% in experiment [7], under 30% with Saccharomyces cerevisiae and under 30% in [8].

Regarding `COc1ccc(/C=C/C(=O)O[C@@H]2C[C@@H](O)[C@H](O)[C@@H](O)[C@H]2O)cc1`, the inhibition was under 50% in [1], under 30% in [7], under 30% in the experiment on Saccharomyces cerevisiae and under 30% in experiment [8].

Consider `COc1ccccc1/C=C/C(=O)O[C@H]1C[C@@H](O)[C@H](O)[C@@H](O)[C@H]1O`, for which, in experiment [7], the inhibition is under 30%.

Turning to `COc1ccc(/C=C/C(=O)O[C@H]2C[C@@H](O)[C@H](O)[C@@H](O)[C@H]2O)cc1`, the inhibition was under 50% in experiment [1], under 30% in experiment [7], under 30% in the experiment with Saccharomyces cerevisiae and under 30% in experiment [8].

In the case of `O=C(O)/C=C/c1ccc(O)c(O)c1` [CAFFEIC ACID], the IC50 in experiment [5] stood at 150 µM; in experiment [2], 87.4 µM. The compound further returned an inhibition in the experiment on Saccharomyces cerevisiae of under 30%.

Consider `O=C(/C=C/c1ccc(O)c(O)c1)O[C@H]1C[C@@H](O)[C@H](O)[C@@H](O)[C@H]1O`, for which the inhibition in experiment [1] was under 50%; with Saccharomyces cerevisiae, under 30%. In experiment [2], this compound gave an IC50 of 954 µM.

With `COc1ccc(/C=C/C(=O)O[C@@H]2C[C@@H](O)[C@H](O)[C@@H](O)[C@H]2O)cc1OC`, the inhibition in experiment [7] is under 30%.

Compound `COc1cccc(/C=C/C(=O)O[C@@H]2C[C@@H](O)[C@H](O)[C@@H](O)[C@H]2O)c1` came in with an inhibition in [7] of under 30%.

In general, inhibition refers to the relative decrease from the control value, in per cent. By IC50 is commonly meant the concentration that inhibits the measured activity by half. What is called Ki is a dissociation constant, usually derived from enzyme kinetics or from competition with a known ligand. High values mean weaker binding, low ones tighter binding.
